Activity calls are given as the source filed them. No cut-off for these calls is given here.
How the values were obtained:
[1] = target: Serine/threonine-protein kinase 24 (Homo sapiens, UniProt Q9Y6E0); assay: Inhibition of STK24 (unknown origin)
A2058 [2] = assay: Antitumor activity against human A2058 cells harboring BRAF V600E/PTEN deletion mutant xenografted in mouse assessed as decrease in cyclin D1 level at 15 mg/kg, po administered every third day for 21 days and measured after 8 hrs post dose in presence of 4-(2-(1H-indazol-4-yl)-6-((4-(methylsulfonyl)piperazin-1-yl)methyl)thieno[3,2-d]pyrimidin-4-yl)morpholine by Western blot analysis; type: functional, organism-based; settings: time 512.0 hrs
[3] = target: Cyclin-dependent kinase 2/cyclin E1 (Homo sapiens, UniProt P24941); assay: Inhibition of CDK2/cyclinE (unknown origin); type: protein-complex assay
NCI-H441 = assay: Antitumor activity against human NCI-H441 cells harboring KRAS G12V/TP53 R158L/MET high mutant xenografted in mouse assessed as tumor growth inhibition at 10 mg/kg, po; type: functional; settings: read-out: TGI
Method in brief: (§1)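 Human tumor xenografts in mice were dosed orally at the indicated mg/kg. Tumor volume was measured with calipers as (L×W×W)/2. %TGI = 100 × [1 − (AUC treatment/d)/(AUC vehicle/d)], using the area under the fitted tumor-growth curve per day for each dose group relative to vehicle.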

[4] = target: Mitogen-activated protein kinase 1 (Homo sapiens, UniProt P28482); assay: Inhibition of ERK2 (unknown origin)
MIA PaCa-2 = assay: Antitumor activity against human MIA PaCa-2 cells harboring KRAS G12C/NOTCH1 L2458V mutant xenografted in mouse assessed as tumor growth inhibition at 10 mg/kg, po; type: functional; settings: read-out: TGI
Method in brief: (§2)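 Single-agent dose ranging in human tumor xenograft mice at 2.5, 5 or 10 mg/kg oral. Tumor volume was measured by caliper as (L×W×W)/2. %TGI = 100×[1 − AUC(treatment/d)/AUC(vehicle/d)] from the fitted growth curve per dose group, relative to vehicle.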

[5] = target: Serine/threonine-protein kinase WNK2 (Homo sapiens, UniProt Q9Y3S1); assay: Inhibition of WNK2 (unknown origin)
A-375 [6] = assay: Antitumor activity against human A-375 cells harboring BRAF V600E/CDKN2A E61 mutant xenografted in mouse assessed as tumor growth inhibition at 2.5 mg/kg, po; type: functional; settings: A-375, read-out: TGI
Method in brief: (§3)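 Mice carrying human tumor xenografts dosed orally once daily for 21 consecutive days. Tumor volume measured by calipers as (L×W×W)/2. %TGI = 100×[1 − AUC(treatment/day)/AUC(vehicle/day)], using the area under the fitted growth curve relative to vehicle.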

[7] = target: Tyrosine-protein kinase JAK2 (Homo sapiens, UniProt O60674); assay: Inhibition of JAK2 (unknown origin)
[8] = target: G protein-coupled receptor kinase 5 (Homo sapiens, UniProt P34947); assay: Inhibition of GRK5 (unknown origin)
888-mel [9] = assay: Upregulation of Bim level in human 888-mel cells preincubated with compound for 24 hrs followed by compound washout and measured after 2 hrs in presence of 4-(2-(1H-indazol-4-yl)-6-((4-(methylsulfonyl)piperazin-1-yl)methyl)thieno[3,2-d]pyrimidin-4-yl)morpholine by immunoblotting analysis; type: functional, cell-based
[10] = Antitumor activity against human A375.X1 cells xenografted in mouse assessed as tumor growth inhibition at 15 mg/kg, po administered every third day for 21 days; type: functional; settings: A375.X1, 504 h, time 21 day, read-out: TGI
Method in brief: (§4)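 Human tumor xenografts in mice. Drugs given orally, as single agents or combined with the PI3K inhibitor. Schedules were daily (QD) or every third day (Q3D) over 21 days. Tumor volume was measured by caliper as (L×W×W)/2. %TGI = 100×[1 − AUC(treatment/d)/AUC(vehicle/d)] from fitted growth curves, with group means. Tumor lysates were immunoblotted for pS6.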

537-mel = assay: Antitumor activity against human 537-mel cells harboring PTEN null mutation xenografted in mouse assessed as tumor growth inhibition at 2.5 mg/kg, po; type: functional; settings: read-out: TGI; method in brief: as §3
Malme-3M = assay: Antiproliferative activity against human Malme-3M cells assessed reduction in cell viability incubated for 4 days in presence of 4-(2-(1H-indazol-4-yl)-6-((4-(methylsulfonyl)piperazin-1-yl)methyl)thieno[3,2-d]pyrimidin-4-yl)morpholine by celltiter-glo assay; type: functional; settings: time 4 day
Method in brief: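 4-day CellTiter-Glo viability read-out on melanoma lines, cells exposed to increasing concentrations of each inhibitor alone and in combination.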

888-mel [11] = assay: Inhibition of ERK phosphorylation in human 888-mel cells incubated for 24 hrs by immunoblotting analysis; type: cell-based
A549 = assay: Antitumor activity against human A549 cells harboring KRAS G12S/LKB1Q37/SMARCA4 Q729/CDKN2A mutant xenografted in mouse assessed as tumor growth inhibition at 5 mg/kg, po; type: functional; settings: read-out: TGI; method in brief: as §2
SK-OV-3 = assay: Antitumor activity against human SK-OV-3 cells harboring FBXW7 R505L and CDKN2A mutant xenografted in mouse assessed as tumor growth inhibition at 10 mg/kg, po; type: functional; settings: read-out: TGI; method in brief: as §1
Ephrin type-A receptor 2 = Ephrin type-A receptor 2 (Homo sapiens, UniProt P29317); assay: Inhibition of EphA2 (unknown origin)
NCI-H520 = assay: Antitumor activity against human NCI-H520 cells harboring TP53 W146 and CDKN2A G G45 mutant xenografted in mouse assessed as tumor growth inhibition at 5 mg/kg, po; type: functional; settings: read-out: TGI; method in brief: as §1
[12] = target: Serine/threonine-protein kinase PLK3 (Homo sapiens, UniProt Q9H4B4); assay: Inhibition of Plk3 (unknown origin)
[13] = target: Serine/threonine-protein kinase pim-3 (Homo sapiens, UniProt Q86V86); assay: Inhibition of PIM3 (unknown origin)
[14] = target: Proto-oncogene tyrosine-protein kinase Src (Homo sapiens, UniProt P12931); assay: Inhibition of SRC (unknown origin)
A2058 [15] = assay: Antitumor activity against human A2058 cells xenografted in mouse assessed as tumor growth inhibition at 6 mg/kg, po administered once a day for 21 days; type: functional; settings: A2058, 504 h, time 21 day, read-out: TGI; method in brief: as §4
[16] = target: Vascular endothelial growth factor receptor 1 (Homo sapiens, UniProt P17948); assay: Inhibition of Flt1 (unknown origin)
[17] = target: Serine/threonine-protein kinase MARK1 (Homo sapiens, UniProt Q9P0L2); assay: Inhibition of MARK1 (unknown origin)
[18] = target: Rho-associated protein kinase 1 (Homo sapiens, UniProt Q13464); assay: Inhibition of ROCK1 (unknown origin)
888-mel [19] = assay: Inhibition of PI3K/MEK signaling pathway in human 888-mel cells assessed as decrease in ERK phosphorylation by incubated for 24 hrs by Western blot analysis; type: cell-based
[20] = target: Homeodomain-interacting protein kinase 1 (Homo sapiens, UniProt Q86Z02); assay: Inhibition of HIPK1 (unknown origin)
DLD-1 = assay: Antitumor activity against human DLD-1 cells xenografted in mouse assessed as tumor growth inhibition at 15 mg/kg, po administered once a day for 21 days in presence of 4-(2-(1H-indazol-4-yl)-6-((4-(methylsulfonyl)piperazin-1-yl)methyl)thieno[3,2-d]pyrimidin-4-yl)morpholine; type: functional; settings: DLD-1, 504 h, time 21 day, read-out: TGI; method in brief: as §4
[21] = target: Mitogen-activated protein kinase kinase kinase kinase 3 (Homo sapiens, UniProt Q8IVH8); assay: Inhibition of MAP4K3 (unknown origin)
A-375 [22] = assay: Antitumor activity against human A-375 cells harboring BRAF V600E/CDKN2A E61 mutant xenografted in mouse assessed as tumor growth inhibition at 10 mg/kg, po; type: functional; settings: A-375, read-out: TGI; method in brief: as §3

Chain of Proto-oncogene tyrosine-protein kinase Src (P12931 2-536 limits assumed): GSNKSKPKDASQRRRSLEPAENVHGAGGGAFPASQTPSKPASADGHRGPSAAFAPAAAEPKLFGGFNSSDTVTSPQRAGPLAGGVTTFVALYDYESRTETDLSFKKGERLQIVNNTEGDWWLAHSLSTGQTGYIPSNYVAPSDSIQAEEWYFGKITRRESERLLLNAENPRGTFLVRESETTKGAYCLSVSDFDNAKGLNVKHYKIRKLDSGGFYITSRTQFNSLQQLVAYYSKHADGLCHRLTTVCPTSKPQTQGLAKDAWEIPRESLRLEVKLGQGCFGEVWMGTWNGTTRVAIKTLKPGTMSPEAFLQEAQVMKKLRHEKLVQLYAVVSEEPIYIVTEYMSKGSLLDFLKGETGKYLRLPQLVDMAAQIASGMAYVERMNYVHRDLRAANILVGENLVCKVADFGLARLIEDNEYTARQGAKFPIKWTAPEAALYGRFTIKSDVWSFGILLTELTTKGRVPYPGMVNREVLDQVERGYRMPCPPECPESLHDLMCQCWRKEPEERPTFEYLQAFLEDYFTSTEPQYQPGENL
Chain of Serine/threonine-protein kinase PLK3 (Q9H4B4 whole entry): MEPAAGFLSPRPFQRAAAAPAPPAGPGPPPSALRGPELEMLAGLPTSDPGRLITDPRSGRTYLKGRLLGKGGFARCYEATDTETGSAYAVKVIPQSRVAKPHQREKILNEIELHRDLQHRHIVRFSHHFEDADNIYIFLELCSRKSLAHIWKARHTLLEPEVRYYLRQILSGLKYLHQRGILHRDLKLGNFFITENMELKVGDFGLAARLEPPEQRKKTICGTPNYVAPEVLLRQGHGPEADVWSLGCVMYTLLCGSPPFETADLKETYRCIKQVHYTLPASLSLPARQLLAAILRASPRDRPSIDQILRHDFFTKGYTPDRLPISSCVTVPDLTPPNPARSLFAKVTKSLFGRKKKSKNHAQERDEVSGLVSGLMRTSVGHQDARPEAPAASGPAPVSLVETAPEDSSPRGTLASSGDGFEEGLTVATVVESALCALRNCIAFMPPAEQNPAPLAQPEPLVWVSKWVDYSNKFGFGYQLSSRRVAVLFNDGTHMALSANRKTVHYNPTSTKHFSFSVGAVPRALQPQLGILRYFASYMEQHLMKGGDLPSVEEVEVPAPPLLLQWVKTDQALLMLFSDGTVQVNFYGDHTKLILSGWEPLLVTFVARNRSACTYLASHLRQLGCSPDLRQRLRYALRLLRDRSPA
Chain of Serine/threonine-protein kinase WNK2 (Q9Y3S1 whole entry): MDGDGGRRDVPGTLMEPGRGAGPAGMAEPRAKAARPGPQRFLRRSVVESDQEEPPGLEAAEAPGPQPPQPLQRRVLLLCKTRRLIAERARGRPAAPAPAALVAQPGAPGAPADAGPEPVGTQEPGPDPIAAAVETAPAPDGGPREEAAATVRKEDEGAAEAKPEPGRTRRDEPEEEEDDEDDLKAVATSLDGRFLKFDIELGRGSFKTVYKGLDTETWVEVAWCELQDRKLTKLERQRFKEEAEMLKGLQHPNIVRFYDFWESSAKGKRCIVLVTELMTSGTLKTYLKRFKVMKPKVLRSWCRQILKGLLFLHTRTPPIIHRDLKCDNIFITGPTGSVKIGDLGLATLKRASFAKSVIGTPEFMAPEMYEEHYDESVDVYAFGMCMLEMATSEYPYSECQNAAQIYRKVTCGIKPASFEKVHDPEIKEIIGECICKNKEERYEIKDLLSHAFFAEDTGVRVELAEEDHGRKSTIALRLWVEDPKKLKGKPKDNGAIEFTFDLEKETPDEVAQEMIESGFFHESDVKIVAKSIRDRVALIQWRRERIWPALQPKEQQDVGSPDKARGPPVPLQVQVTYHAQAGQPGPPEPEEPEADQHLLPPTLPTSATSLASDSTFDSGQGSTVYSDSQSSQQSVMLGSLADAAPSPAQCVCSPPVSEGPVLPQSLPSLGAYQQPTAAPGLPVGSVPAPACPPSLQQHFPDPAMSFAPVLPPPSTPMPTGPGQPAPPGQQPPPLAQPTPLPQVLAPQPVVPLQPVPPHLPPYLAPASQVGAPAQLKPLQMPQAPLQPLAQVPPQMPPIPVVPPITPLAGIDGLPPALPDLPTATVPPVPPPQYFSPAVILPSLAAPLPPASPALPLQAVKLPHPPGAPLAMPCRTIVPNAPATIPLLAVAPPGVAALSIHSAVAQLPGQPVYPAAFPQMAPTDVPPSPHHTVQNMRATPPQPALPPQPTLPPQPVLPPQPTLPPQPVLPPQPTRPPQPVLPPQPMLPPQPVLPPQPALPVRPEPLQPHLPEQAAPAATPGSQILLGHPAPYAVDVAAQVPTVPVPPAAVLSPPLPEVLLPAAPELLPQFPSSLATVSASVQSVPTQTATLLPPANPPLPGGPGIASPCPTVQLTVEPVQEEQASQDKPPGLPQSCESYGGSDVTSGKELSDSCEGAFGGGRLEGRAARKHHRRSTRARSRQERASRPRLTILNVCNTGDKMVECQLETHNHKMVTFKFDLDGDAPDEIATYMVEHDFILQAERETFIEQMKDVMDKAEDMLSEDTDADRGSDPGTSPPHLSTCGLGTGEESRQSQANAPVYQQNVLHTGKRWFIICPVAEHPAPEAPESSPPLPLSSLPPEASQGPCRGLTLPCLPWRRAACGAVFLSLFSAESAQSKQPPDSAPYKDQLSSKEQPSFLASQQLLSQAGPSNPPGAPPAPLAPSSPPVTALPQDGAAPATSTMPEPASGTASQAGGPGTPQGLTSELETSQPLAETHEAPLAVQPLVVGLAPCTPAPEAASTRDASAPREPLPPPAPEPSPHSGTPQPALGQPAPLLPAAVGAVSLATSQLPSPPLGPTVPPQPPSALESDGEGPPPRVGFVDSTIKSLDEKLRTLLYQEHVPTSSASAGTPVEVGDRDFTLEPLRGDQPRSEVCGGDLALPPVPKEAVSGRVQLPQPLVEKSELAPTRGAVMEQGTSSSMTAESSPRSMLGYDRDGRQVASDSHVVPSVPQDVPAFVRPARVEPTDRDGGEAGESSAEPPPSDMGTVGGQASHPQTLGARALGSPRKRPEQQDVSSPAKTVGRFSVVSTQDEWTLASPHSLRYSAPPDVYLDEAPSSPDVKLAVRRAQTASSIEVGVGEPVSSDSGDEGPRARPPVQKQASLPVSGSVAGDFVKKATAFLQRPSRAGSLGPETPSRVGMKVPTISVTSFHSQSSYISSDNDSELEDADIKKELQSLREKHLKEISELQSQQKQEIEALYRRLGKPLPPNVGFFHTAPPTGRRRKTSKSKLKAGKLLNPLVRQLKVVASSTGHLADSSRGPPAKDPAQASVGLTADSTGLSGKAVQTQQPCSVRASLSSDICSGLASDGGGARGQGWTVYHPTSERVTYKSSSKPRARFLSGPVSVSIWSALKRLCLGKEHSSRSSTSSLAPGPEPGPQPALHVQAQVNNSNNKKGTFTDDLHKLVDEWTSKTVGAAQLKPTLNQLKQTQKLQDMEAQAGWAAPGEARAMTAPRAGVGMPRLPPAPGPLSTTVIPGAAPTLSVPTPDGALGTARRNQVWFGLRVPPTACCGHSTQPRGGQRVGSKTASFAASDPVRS
Chain of Homeodomain-interacting protein kinase 1 (Q86Z02 whole entry): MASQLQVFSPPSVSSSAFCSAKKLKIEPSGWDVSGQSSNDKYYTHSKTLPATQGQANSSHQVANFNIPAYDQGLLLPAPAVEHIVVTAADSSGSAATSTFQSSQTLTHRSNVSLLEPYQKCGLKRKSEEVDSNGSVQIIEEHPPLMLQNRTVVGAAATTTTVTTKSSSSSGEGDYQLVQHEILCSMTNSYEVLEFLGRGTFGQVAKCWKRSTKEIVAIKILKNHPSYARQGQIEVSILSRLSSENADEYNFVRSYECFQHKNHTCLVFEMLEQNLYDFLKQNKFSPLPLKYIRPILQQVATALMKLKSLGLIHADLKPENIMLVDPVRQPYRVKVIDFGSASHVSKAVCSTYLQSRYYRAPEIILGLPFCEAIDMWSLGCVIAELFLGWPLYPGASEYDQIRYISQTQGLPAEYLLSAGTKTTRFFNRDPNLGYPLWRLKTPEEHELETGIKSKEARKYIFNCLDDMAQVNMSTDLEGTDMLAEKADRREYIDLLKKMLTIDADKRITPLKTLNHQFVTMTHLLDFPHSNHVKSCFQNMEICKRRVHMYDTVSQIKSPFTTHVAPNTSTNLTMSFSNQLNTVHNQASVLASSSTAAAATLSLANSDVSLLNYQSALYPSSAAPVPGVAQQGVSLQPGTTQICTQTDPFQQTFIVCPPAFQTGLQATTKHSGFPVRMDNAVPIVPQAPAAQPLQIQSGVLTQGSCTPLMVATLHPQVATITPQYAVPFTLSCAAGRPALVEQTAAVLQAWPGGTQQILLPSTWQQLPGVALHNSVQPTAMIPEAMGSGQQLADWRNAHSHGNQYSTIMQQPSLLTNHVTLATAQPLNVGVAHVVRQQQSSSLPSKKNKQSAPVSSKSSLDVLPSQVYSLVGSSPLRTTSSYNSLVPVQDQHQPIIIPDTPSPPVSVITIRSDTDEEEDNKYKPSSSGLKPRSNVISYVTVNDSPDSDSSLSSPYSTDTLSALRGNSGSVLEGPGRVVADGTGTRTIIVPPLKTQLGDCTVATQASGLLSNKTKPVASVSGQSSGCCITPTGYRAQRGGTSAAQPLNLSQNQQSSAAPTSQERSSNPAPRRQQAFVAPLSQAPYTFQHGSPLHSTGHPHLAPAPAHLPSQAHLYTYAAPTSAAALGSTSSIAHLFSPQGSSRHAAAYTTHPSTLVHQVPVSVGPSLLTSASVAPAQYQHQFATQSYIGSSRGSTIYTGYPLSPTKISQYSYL
Chain of Mitogen-activated protein kinase 1 (P28482 whole entry): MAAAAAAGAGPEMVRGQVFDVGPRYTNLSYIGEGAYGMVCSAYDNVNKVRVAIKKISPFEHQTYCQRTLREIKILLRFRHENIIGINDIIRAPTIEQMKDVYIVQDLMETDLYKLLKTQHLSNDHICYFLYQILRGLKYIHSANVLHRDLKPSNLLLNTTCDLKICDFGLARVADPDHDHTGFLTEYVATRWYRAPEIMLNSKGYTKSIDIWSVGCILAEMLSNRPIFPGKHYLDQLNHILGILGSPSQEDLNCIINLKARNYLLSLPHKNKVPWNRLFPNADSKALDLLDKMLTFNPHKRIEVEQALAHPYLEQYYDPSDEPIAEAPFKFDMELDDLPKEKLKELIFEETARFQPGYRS

IC50 [1]: > 10 µM
IC50 [3]: > 10 µM
IC50 [4]: > 10 µM
IC50 [5]: > 10 µM
IC50 [7]: > 10 µM
IC50 [8]: > 10 µM
IC50 (Ephrin type-A receptor 2): > 10 µM
IC50 [12]: > 10 µM
IC50 [13]: > 10 µM
IC50 [14]: > 10 µM
IC50 [16]: > 10 µM
IC50 [17]: > 10 µM
IC50 [18]: > 10 µM
IC50 [20]: > 10 µM
IC50 [21]: > 10 µM
SMILES: O=C(c1ccc(F)c(F)c1Nc1ccc(I)cc1F)N1CC(O)([C@@H]2CCCCN2)C1 [COBIMETINIB]
Activity (A2058 [2]): Active
inhibition in vivo at 10 mg/kg (NCI-H441): 85%
inhibition in vivo at 10 mg/kg (MIA PaCa-2): 12%
inhibition in vivo at 2.5 mg/kg (A-375 [6]): 98%
Activity (888-mel [9]): Active
inhibition in vivo at 15 mg/kg [10]: 75%
inhibition in vivo at 2.5 mg/kg (537-mel): 69%
Activity (Malme-3M): 60%
inhibition (888-mel [11]): Active
inhibition in vivo at 5 mg/kg (A549): 51.4%
inhibition in vivo at 10 mg/kg (SK-OV-3): 63%
inhibition in vivo at 5 mg/kg (NCI-H520): 26%
inhibition in vivo at 6 mg/kg (A2058 [15]): 44%
inhibition (888-mel [19]): Active
inhibition in vivo at 15 mg/kg (DLD-1): 69%
inhibition in vivo at 10 mg/kg (A-375 [22]): 122%

Source: ChEMBL document CHEMBL5678805, “Intermittent administration of MEK inhibitor GDC-0973 plus PI3K inhibitor GDC-0941 triggers robust apoptosis and tumor growth inhibition” (Cancer Res, 2012)
